Assay results reported in ChEMBL document CHEMBL3627695, “1-Benzyl-2-methyl-3-indolylmethylene barbituric acid derivatives: Anti-cancer agents that target nucleophosmin 1 (NPM1)” (Bioorg Med Chem, 2015).
The source made the active and inactive calls. No cut-off for these calls is given here.

Tests used:
[1] = (§1) Anticancer activity against human OCI-AML3 cells expressing mutant NPM1 assessed as apoptosis for 48 hrs by annexin-V and TO-PRO3 staining based flow cytometry; type: functional, cell-based; settings: OCI-AML-3, 48 h
In short: (§2)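 OCI-AML3 cells (NPM1c+) in logarithmic growth, passaged 2–3 times weekly. Cells were exposed to the indicated compound concentrations for 48 hr, then stained with annexin V and TO-PRO 3. Percent apoptotic cells was read by flow cytometry. AP50 is the concentration at which 50% of cells undergo apoptosis.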

OCI-AML-3 = assay: as §1; type: functional, cell-based; in short: as §2
CCRF-CEM = assay: Anticancer activity against human CCRF-CEM cells after 48 hrs by sulforhodamine B assay; type: functional
In short: (§3)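 NCI-60 human tumour cell line panel. Compounds dissolved in DMSO/H2O and tested at five 10-fold dilutions (10⁻⁴ M to 10⁻⁸ M) for 48 hr. GI50 is the molar concentration giving 50% reduction in net cell growth relative to cell numbers on day 0.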

HL-60(TB) = assay: Anticancer activity against human HL-60(TB) cells after 48 hrs by sulforhodamine B assay; type: functional; settings: HL-60, 48 h; in short: as §3
K562 = assay: Anticancer activity against human K562 cells after 48 hrs by sulforhodamine B assay; type: functional; settings: K562, 48 h; in short: as §3
[2] = Anticancer activity against human MOLT4 cells after 48 hrs by sulforhodamine B assay; type: functional; settings: MOLT-4, 48 h; in short: as §3
[3] = Anticancer activity against human RPMI8226 cells after 48 hrs by sulforhodamine B assay; type: functional; settings: RPMI-8226, 48 h; in short: as §3
SR = assay: Anticancer activity against human SR cells after 48 hrs by sulforhodamine B assay; type: functional
In short: (§4)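 NCI-60 panel protocol. Compounds were dissolved in DMSO/H2O and tested at five 10-fold concentrations (10⁻⁴ to 10⁻⁸ M) with 48 hr incubation. GI50 is the molar concentration giving a 50% reduction in net cell growth relative to cell numbers on day 0.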

A549 = assay: Anticancer activity against human A549/ATCC cells after 48 hrs by sulforhodamine B assay; type: functional; settings: A549, 48 h; in short: as §3
HOP-62 = assay: Anticancer activity against human HOP62 cells after 48 hrs by sulforhodamine B assay; type: functional; settings: HOP-62, 48 h; in short: as §3
[4] = Anticancer activity against human HOP92 cells after 48 hrs by sulforhodamine B assay; type: functional; settings: HOP-92, 48 h; in short: as §3
NCI-H226 = assay: Anticancer activity against human NCI-H226 cells after 48 hrs by sulforhodamine B assay; type: functional; settings: NCI-H226, 48 h; in short: as §3
NCI-H322M = assay: Anticancer activity against human NCI-H322M cells after 48 hrs by sulforhodamine B assay; type: functional; in short: as §3
NCI-H460 = assay: Anticancer activity against human NCI-H460 cells after 48 hrs by sulforhodamine B assay; type: functional; settings: NCI-H460, 48 h; in short: as §3
NCI-H522 = assay: Anticancer activity against human NCI-H522 cells after 48 hrs by sulforhodamine B assay; type: functional; settings: NCI-H522, 48 h; in short: as §3
[5] = Anticancer activity against human COLO205 cells after 48 hrs by sulforhodamine B assay; type: functional; settings: COLO 205, 48 h; in short: as §3
[6] = Anticancer activity against human HCC2998 cells after 48 hrs by sulforhodamine B assay; type: functional; settings: HCC 2998, 48 h; in short: as §3
HCT-116 = assay: Anticancer activity against human HCT116 cells after 48 hrs by sulforhodamine B assay; type: functional; settings: HCT-116, 48 h; in short: as §3
HCT-15 = assay: Anticancer activity against human HCT15 cells after 48 hrs by sulforhodamine B assay; type: functional; settings: HCT-15, 48 h; in short: as §3
HT-29 = assay: Anticancer activity against human HT-29 cells after 48 hrs by sulforhodamine B assay; type: functional; settings: HT-29, 48 h; in short: as §3
KM12 = assay: Anticancer activity against human KM12 cells after 48 hrs by sulforhodamine B assay; type: functional; settings: KM12, 48 h; in short: as §3
SW-620 = assay: Anticancer activity against human SW620 cells after 48 hrs by sulforhodamine B assay; type: functional; settings: SW-620, 48 h; in short: as §4
SF-268 = assay: Anticancer activity against human SF268 cells after 48 hrs by sulforhodamine B assay; type: functional; settings: SF-268, 48 h; in short: as §3
[7] = Anticancer activity against human SF295 cells after 48 hrs by sulforhodamine B assay; type: functional; settings: SF-295, 48 h; in short: as §3
[8] = Anticancer activity against human SF539 cells after 48 hrs by sulforhodamine B assay; type: functional; settings: SF-539, 48 h; in short: as §3
SNB-19 = assay: Anticancer activity against human SNB19 cells after 48 hrs by sulforhodamine B assay; type: functional; settings: SNB-19, 48 h; in short: as §3
SNB-75 = assay: Anticancer activity against human SNB75 cells after 48 hrs by sulforhodamine B assay; type: functional; settings: SNB-75, 48 h; in short: as §3
U-251 = assay: Anticancer activity against human U251 cells after 48 hrs by sulforhodamine B assay; type: functional; settings: U-251, 48 h; in short: as §4
[9] = Anticancer activity against human LOXIMVI cells after 48 hrs by sulforhodamine B assay; type: functional; settings: LOX IMVI; in short: as §3
Malme-3M = assay: Anticancer activity against human MALME-3M cells after 48 hrs by sulforhodamine B assay; type: functional; in short: as §3
M14 = assay: Anticancer activity against human M14 cells after 48 hrs by sulforhodamine B assay; type: functional; settings: M14, 48 h; in short: as §3
MDA-MB-435 = assay: Anticancer activity against human MDA-MB-435 cells after 48 hrs by sulforhodamine B assay; type: functional; settings: MDA-MB-435, 48 h; in short: as §3
SK-MEL-2 = assay: Anticancer activity against human SK-MEL-2 cells after 48 hrs by sulforhodamine B assay; type: functional; settings: SK-MEL-2, 48 h; in short: as §3
SK-MEL-28 = assay: Anticancer activity against human SK-MEL-28 cells after 48 hrs by sulforhodamine B assay; type: functional; settings: SK-MEL-28, 48 h; in short: as §3
SK-MEL-5 = assay: Anticancer activity against human SK-MEL-5 cells after 48 hrs by sulforhodamine B assay; type: functional; settings: SK-MEL-5, 48 h; in short: as §3
UACC-257 = assay: Anticancer activity against human UACC257 cells after 48 hrs by sulforhodamine B assay; type: functional; settings: UACC-257, 48 h; in short: as §4
IGROV-1 = assay: Anticancer activity against human IGROV1 cells after 48 hrs by sulforhodamine B assay; type: functional; settings: IGROV-1, 48 h; in short: as §3
OVCAR-3 = assay: Anticancer activity against human OVCAR3 cells after 48 hrs by sulforhodamine B assay; type: functional; settings: OVCAR-3, 48 h; in short: as §3
OVCAR-4 = assay: Anticancer activity against human OVCAR4 cells after 48 hrs by sulforhodamine B assay; type: functional; settings: OVCAR-4, 48 h; in short: as §3
OVCAR-5 = assay: Anticancer activity against human OVCAR5 cells after 48 hrs by sulforhodamine B assay; type: functional; settings: OVCAR-5, 48 h; in short: as §3
OVCAR-8 = assay: Anticancer activity against human OVCAR8 cells after 48 hrs by sulforhodamine B assay; type: functional; settings: OVCAR-8, 48 h; in short: as §3
[10] = Anticancer activity against human NCI-ADR-RES cells after 48 hrs by sulforhodamine B assay; type: functional; in short: as §3
SK-OV-3 = assay: Anticancer activity against human SKOV3 cells after 48 hrs by sulforhodamine B assay; type: functional; settings: SK-OV-3, 48 h; in short: as §3
786-0 = assay: Anticancer activity against human 786-0 cells after 48 hrs by sulforhodamine B assay; type: functional; settings: 786-0, 48 h; in short: as §3
A498 = assay: Anticancer activity against human A498 cells after 48 hrs by sulforhodamine B assay; type: functional; settings: A498, 48 h; in short: as §3
ACHN = assay: Anticancer activity against human ACHN cells after 48 hrs by sulforhodamine B assay; type: functional; in short: as §3
CAKI-1 = assay: Anticancer activity against human Caki1 cells after 48 hrs by sulforhodamine B assay; type: functional; settings: CAKI-1, 48 h; in short: as §3
[11] = Anticancer activity against human RXF393 cells after 48 hrs by sulforhodamine B assay; type: functional; settings: RXF 393, 48 h; in short: as §3
SN12C = assay: Anticancer activity against human SN12C cells after 48 hrs by sulforhodamine B assay; type: functional; in short: as §3
TK-10 = assay: Anticancer activity against human TK10 cells after 48 hrs by sulforhodamine B assay; type: functional; settings: TK-10, 48 h; in short: as §4
UO-31 = assay: Anticancer activity against human UO31 cells after 48 hrs by sulforhodamine B assay; type: functional; settings: UO-31, 48 h; in short: as §4
DU-145 = assay: Anticancer activity against human DU145 cells after 48 hrs by sulforhodamine B assay; type: functional; settings: DU-145, 48 h; in short: as §3
MCF7 = assay: Anticancer activity against human MCF7 cells after 48 hrs by sulforhodamine B assay; type: functional; settings: MCF7, 48 h; in short: as §3
MDA-MB-231 = assay: Anticancer activity against human MDA-MB-231 cells after 48 hrs by sulforhodamine B assay; type: functional; settings: MDA-MB-231, 48 h; in short: as §3
[12] = Anticancer activity against human Hs 578T cells after 48 hrs by sulforhodamine B assay; type: functional; in short: as §3
BT-549 = assay: Anticancer activity against human BT549 cells after 48 hrs by sulforhodamine B assay; type: functional; settings: BT-549, 48 h; in short: as §3
T47D = assay: Anticancer activity against human T47D cells after 48 hrs by sulforhodamine B assay; type: functional; in short: as §4
MDA-MB-468 = assay: Anticancer activity against human MDA-MB-468 cells after 48 hrs by sulforhodamine B assay; type: functional; settings: MDA-MB-468, 48 h; in short: as §3

Cc1c(C=C2C(=O)NC(=S)NC2=O)c2ccccc2n1Cc1ccc(Br)cc1
AC50 [1]: 3.3 µM
Activity (OCI-AML-3): Dose-dependent effect

N#Cc1ccc(Cn2cc(C=C3C(=O)NC(=O)NC3=O)c3ccccc32)cc1
AC50 [1]: > 20 µM

COC(=O)c1ccc(Cn2c(C)c(C=C3C(=O)NC(=S)NC3=O)c3ccccc32)cc1
GI50 (CCRF-CEM): 0.34 µM
GI50 (HL-60(TB)): 0.22 µM
GI50 (K562): 0.27 µM
GI50 [2]: 0.35 µM
GI50 [3]: 0.31 µM
GI50 (SR): 0.32 µM
GI50 (A549): 1.36 µM
GI50 (HOP-62): 0.39 µM
GI50 [4]: 0.25 µM
GI50 (NCI-H226): 0.41 µM
GI50 (NCI-H322M): 0.53 µM
GI50 (NCI-H460): 0.33 µM
GI50 (NCI-H522): 0.25 µM
GI50 [5]: 0.2 µM
GI50 [6]: 0.4 µM
GI50 (HCT-116): 0.26 µM
GI50 (HCT-15): 0.33 µM
GI50 (HT-29): 0.31 µM
GI50 (KM12): 0.31 µM
GI50 (SW-620): 0.4 µM
GI50 (SF-268): 0.42 µM
GI50 [7]: 0.35 µM
GI50 [8]: 0.22 µM
GI50 (SNB-19): 1.05 µM
GI50 (SNB-75): 0.46 µM
GI50 (U-251): 0.32 µM
GI50 [9]: 0.32 µM
GI50 (Malme-3M): 1.48 µM
GI50 (M14): 0.33 µM
GI50 (MDA-MB-435): 0.22 µM
GI50 (SK-MEL-2): 1.12 µM
GI50 (SK-MEL-28): 1.05 µM
GI50 (SK-MEL-5): 1.13 µM
GI50 (UACC-257): 0.8 µM
GI50 (IGROV-1): 0.51 µM
GI50 (OVCAR-3): 0.3 µM
GI50 (OVCAR-4): 0.46 µM
GI50 (OVCAR-5): 0.42 µM
GI50 (OVCAR-8): 0.32 µM
GI50 [10]: 0.35 µM
GI50 (SK-OV-3): 0.45 µM
GI50 (786-0): 0.32 µM
GI50 (A498): 0.19 µM
GI50 (ACHN): 0.51 µM
GI50 (CAKI-1): 0.5 µM
GI50 [11]: 0.3 µM
GI50 (SN12C): 0.41 µM
GI50 (TK-10): 0.31 µM
GI50 (UO-31): 0.41 µM
GI50 (DU-145): 0.34 µM
GI50 (MCF7): 0.4 µM
GI50 (MDA-MB-231): 0.38 µM
GI50 [12]: 0.22 µM
GI50 (BT-549): 0.31 µM
GI50 (T47D): 1.86 µM
GI50 (MDA-MB-468): 0.34 µM
AC50 [1]: 1.75 µM
Activity (OCI-AML-3): Dose-dependent effect

Cc1c(C=C2C(=O)NC(=O)NC2=O)c2ccccc2n1Cc1ccccc1
Activity (OCI-AML-3): inactive
